Test results as given in article PMC10825549 (JID Innovations, 2023).

Columns and labels:
CYP2D6 = CYP2D6 (Homo sapiens, UniProt P10635); assay: Cytochrome P450 phenotyping; format: in vitro ADME; settings: recombinant human CYP2D6; with NADPH; 30 minutes; n = 1
Method in brief: (§1)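 Recombinant human CYPs prepared at CYP1A2 200 nM, CYP2B6/2C8 250 nM, CYP2C9 100 nM, CYP2D6 50 nM. Test compound added as 2 μM DMSO dosing solution on ice. Plate prewarmed, then 8 mM NADPH solution or blank buffer added. Incubation 60 min (1A2, 2B6, 2C8) or 30 min (2C9, 2D6). Stopped with acetonitrile plus internal standard; supernatant by LC-MS/MS; n = 1.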

CYP2C9 = CYP2C9 (Homo sapiens, UniProt P11712); assay: Cytochrome P450 phenotyping; format: in vitro ADME; settings: recombinant human CYP2C9; with NADPH; 30 minutes; n = 1
Sequence of CYP2C9 (P11712 whole entry): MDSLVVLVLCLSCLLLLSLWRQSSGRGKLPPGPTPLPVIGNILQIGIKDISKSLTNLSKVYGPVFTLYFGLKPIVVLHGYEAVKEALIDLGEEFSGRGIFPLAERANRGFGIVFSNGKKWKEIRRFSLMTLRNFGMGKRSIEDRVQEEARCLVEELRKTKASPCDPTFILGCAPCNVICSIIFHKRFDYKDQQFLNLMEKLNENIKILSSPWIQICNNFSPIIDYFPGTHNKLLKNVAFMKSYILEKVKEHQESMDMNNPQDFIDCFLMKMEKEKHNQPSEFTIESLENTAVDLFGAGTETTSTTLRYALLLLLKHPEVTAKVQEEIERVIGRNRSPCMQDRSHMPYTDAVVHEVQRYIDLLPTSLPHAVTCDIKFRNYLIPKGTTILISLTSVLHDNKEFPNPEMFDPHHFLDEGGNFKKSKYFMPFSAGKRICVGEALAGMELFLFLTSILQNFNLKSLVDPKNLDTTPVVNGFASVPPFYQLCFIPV
Method in brief: as §1

CYP3A4 = CYP3A4 (Homo sapiens, UniProt P08684); assay: Cytochrome P450 phenotyping; format: in vitro ADME; settings: recombinant human CYP3A4; with NADPH; 30 minutes; n = 1
Sequence of CYP3A4 (P08684 whole entry): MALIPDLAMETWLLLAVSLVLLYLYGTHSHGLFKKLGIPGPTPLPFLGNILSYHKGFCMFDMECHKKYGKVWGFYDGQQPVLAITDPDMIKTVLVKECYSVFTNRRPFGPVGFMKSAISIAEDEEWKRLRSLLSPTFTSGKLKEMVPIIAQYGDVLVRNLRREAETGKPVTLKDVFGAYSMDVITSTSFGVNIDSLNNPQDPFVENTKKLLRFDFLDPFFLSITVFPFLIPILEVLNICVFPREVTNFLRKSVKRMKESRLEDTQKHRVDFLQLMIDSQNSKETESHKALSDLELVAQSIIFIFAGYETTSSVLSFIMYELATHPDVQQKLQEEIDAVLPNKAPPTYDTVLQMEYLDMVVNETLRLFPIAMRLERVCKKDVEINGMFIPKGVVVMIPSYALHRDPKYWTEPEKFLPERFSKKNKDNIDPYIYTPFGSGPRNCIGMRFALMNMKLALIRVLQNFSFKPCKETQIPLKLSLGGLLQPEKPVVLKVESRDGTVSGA
Method in brief: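 Recombinant human CYP3A4 was prepared at 100 nM, and a 2 μM dosing solution of test compound in DMSO was added on ice. After prewarming, 8 mM NADPH solution or blank buffer was added for 30 minutes. Acetonitrile with internal standard stopped the reaction. The plate was shaken and centrifuged, and the supernatant was analysed by LC-MS/MS; n = 1.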

CYP2C8 = CYP2C8 (Homo sapiens, UniProt P10632); assay: Cytochrome P450 phenotyping; format: in vitro ADME; settings: recombinant human CYP2C8; with NADPH; 60 minutes; n = 1
Sequence of CYP2C8 (P10632 whole entry): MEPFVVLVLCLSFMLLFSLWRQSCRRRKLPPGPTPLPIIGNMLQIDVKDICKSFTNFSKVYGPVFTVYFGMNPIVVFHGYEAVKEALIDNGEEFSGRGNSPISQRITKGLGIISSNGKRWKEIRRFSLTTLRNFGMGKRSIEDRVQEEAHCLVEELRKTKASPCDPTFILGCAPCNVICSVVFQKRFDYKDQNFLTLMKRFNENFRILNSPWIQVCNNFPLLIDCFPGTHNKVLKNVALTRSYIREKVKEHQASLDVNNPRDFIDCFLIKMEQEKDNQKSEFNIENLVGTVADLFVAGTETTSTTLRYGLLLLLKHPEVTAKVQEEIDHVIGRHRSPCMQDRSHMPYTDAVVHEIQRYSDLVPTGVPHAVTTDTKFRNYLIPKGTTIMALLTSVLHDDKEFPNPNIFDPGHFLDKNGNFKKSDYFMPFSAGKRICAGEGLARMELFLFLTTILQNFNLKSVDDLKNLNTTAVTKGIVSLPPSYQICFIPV
Method in brief: as §1

CYP1A2 = CYP1A2 (Homo sapiens, UniProt P05177); assay: Cytochrome P450 phenotyping; format: in vitro ADME; settings: recombinant human CYP1A2; with NADPH; 60 minutes; n = 1
Sequence of CYP1A2 (P05177 whole entry): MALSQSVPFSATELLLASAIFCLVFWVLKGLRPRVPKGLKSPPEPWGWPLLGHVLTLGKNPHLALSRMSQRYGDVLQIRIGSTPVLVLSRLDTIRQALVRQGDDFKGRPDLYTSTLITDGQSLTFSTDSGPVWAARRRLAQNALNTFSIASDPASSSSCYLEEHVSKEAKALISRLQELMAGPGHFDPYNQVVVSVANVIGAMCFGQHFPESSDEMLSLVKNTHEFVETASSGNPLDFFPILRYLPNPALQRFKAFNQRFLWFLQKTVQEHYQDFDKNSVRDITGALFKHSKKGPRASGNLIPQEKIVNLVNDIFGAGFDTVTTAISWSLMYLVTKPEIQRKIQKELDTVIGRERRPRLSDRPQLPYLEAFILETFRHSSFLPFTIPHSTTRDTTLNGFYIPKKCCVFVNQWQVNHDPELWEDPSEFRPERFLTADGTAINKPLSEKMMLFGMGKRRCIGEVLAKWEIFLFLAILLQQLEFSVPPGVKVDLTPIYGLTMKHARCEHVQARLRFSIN
Method in brief: as §1

IFN-γ = assay: Human whole blood potency, blockade of IFN-γ; format: cell-based; settings: unpublished data
IL-4 = assay: Human whole blood potency, blockade of IL-4; format: cell-based; settings: unpublished data

Sequence of CYP2D6 (P10635 whole entry): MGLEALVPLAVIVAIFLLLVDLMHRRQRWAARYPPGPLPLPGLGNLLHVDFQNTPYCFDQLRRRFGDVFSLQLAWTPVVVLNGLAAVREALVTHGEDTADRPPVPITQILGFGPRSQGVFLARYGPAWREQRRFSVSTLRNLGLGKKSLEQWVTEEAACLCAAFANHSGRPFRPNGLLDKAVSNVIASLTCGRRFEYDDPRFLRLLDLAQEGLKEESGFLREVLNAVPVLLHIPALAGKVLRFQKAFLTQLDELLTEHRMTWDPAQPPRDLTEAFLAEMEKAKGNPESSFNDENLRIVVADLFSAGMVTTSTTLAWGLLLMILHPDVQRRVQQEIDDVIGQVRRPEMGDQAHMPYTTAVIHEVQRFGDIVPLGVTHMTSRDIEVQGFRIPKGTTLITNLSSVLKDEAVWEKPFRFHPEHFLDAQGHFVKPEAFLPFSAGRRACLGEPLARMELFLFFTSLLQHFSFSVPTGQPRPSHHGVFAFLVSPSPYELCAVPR

**Q.** CCc1cccc2cc(C(O)CNC(C)(C)C)oc12 (stereo not shown) [bufuralol] was tested. Which “Percentage Remaining” value (CYP2D6) did it give?
**A.** 2.48%

**Q.** Which “Percentage Remaining” value (CYP2C9) does the source give for O=C(O)Cc1ccccc1Nc1c(Cl)cccc1Cl [diclofenac] here?
**A.** 2.83%

**Q.** Cc1ncc2n1-c1ccc(Cl)cc1C(c1ccccc1F)=NC2 [midazolam, reference compound] was tested. Which “Percentage Remaining” value (CYP3A4) did it give?
**A.** 0.252%

**Q.** How did the “Percentage Remaining” value (CYP2C8) turn out when CC(=O)O[C@H]1C(=O)[C@@]2(C)[C@H]([C@H](OC(=O)c3ccccc3)[C@]3(O)C[C@H](OC(=O)[C@H](O)[C@@H](NC(=O)c4ccccc4)c4ccccc4)C(C)=C1C3(C)C)[C@]1(OC(C)=O)CO[C@@H]1C[C@@H]2O [paclitaxel, reference compound] was run?
**A.** 0.852%

**Q.** Which “Percentage Remaining” value (CYP1A2) does the source give for CCOc1ccc(NC(C)=O)cc1 [phenacetin, reference compound] here?
**A.** 15.1%

**Q.** How did the “level required for blockade of IFN-γ (human whole blood potency)” value (IFN-γ) turn out when N#CC[C@H](C1CCCC1)n1cc(-c2ncnc3[nH]ccc23)cn1 [ruxolitinib] was run?
**A.** 305 nM

**Q.** And the “level required for blockade of IL-4 (human whole blood potency)” value (IL-4)?
**A.** 564 nM
